Results on 24 compounds are retold here after PubChem BioAssay AID624106 (Broad Institute, 2012).

Activity calls are given as the source filed them.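 Rule for the calls: active = fitted curve reaches a 35% absorbance drop at both wavelengths in duplicate, with AC35 under 50 µM; inactive = the rest, including signal rising instead of falling.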

System in the first test: not listed separately
As to the kind of experiment: pyoverdine output of iron-starved P. aeruginosa PAK, dose response, PAK wild type, OD405, dry powder, set 2 (AID 624106). As to conditions: P. aeruginosa PAK + EDDHA, OD405 pyoverdine, 28 h; at 100 µM (top of the series). The procedure, abridged: (§1)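 Incubation: compound exposure 28 h at 30 °C, humidified; Assay system: WT P. aeruginosa PAK; Buffer or medium: succinate M9 pH 7.0 plus 2 µM EDDHA; Dosing: compound dose series, final 15 nM up to 100 µM.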
Regarding `CCCCC(c1ccc(Cl)cc1)c1nn[nH]n1` (centres undefined), the activity change, negative = inhibition is -8.03% (inactive).

As to `N#CC1c2ccc(Cl)cc2CCc2cccnc21` (centres undefined), the activity change, negative = inhibition is -13.8% (inactive). In the case of `CN(C)CCCC(C#N)c1ccc(Cl)cc1` (centres undefined), the activity change, negative = inhibition was -3.43% (inactive). Consider `CCCCC(C#N)c1ccccn1` (centres undefined), for which the activity change, negative = inhibition was -4.26% (inactive). Turning to `CCCCC(C#N)c1ccc(F)cc1` (centres undefined), the activity change, negative = inhibition is -5.09% (inactive). As to `CN(C)CCCC(C#N)c1ccc(F)cc1` (centres undefined), the activity change, negative = inhibition was -12.9% (inactive).

On to `CCCCC(C#N)c1ccc(F)cn1` (centres undefined), for which the activity change, negative = inhibition was -12.4% (inactive).

In the case of `COCCC(C#N)c1ccc(Cl)cc1` (centres undefined), the activity change, negative = inhibition was -2.12% (inactive). In the case of `CCCCC(C#N)c1ccc(Cl)cc1` (centres undefined), the activity change, negative = inhibition is -7.02% (inactive).

Consider `Clc1ccc(C(c2cccc(Cl)n2)c2nn[nH]n2)cc1` (centres undefined), for which the activity change, negative = inhibition is 11.9% (inactive). With `COCCNC(C#N)c1ccc(Cl)cc1` (centres undefined), the activity change, negative = inhibition was -12.1% (inactive). Consider `COCCOCCC(C#N)c1ccc(F)cc1` (centres undefined), for which the activity change, negative = inhibition was -8.85% (inactive). On to `N#CC(c1ccc(C(F)(F)F)c(Cl)n1)c1ccccc1OC(F)(F)F` (centres undefined), for which the activity change, negative = inhibition was -16% (inactive).

Consider `COCCOCCC(C#N)c1ccc(Cl)cc1` (centres undefined), for which the activity change, negative = inhibition is -2.61% (inactive). For `CCCCC(C#N)c1ccc(Cl)cn1` (centres undefined), the activity change, negative = inhibition was -7.7% (inactive).

The next test has as its system P. aeruginosa PAK + EDDHA, OD405 pyoverdine, 28 h. Described as above.
Settings: not given
The procedure, abridged: as §1
Consider `N#CC(c1ccc(Cl)cc1)c1cccc(Cl)n1` (centres undefined), for which the AC35 is 67 µM. Still for that read-out and setting: the same measure for `N#CC(c1cccc(Cl)n1)c1ccc(Cl)cc1F` (centres undefined): 25.9 µM; for `N#Cc1cccc(C(C#N)c2ccc(F)cc2)n1` (centres undefined): > 100 µM (inactive); for `N#CC(c1ccc(Cl)cc1)N1CCCC1` (centres undefined): > 100 µM (inactive). On the same count and under the same terms, the same measure for `COCCC(C#N)c1ccc(F)cc1` (centres undefined): > 100 µM (inactive); for `N#CC(c1ccc(Cl)cc1)c1cccc(C(F)(F)F)n1` (centres undefined): 19.3 µM. For the compound `N#CC(c1ccc(F)cc1)c1cccc(C(F)(F)F)n1` (centres undefined), the AC35 was 45.4 µM. Turning to `N#CC(c1cccc(C(F)(F)F)n1)c1ccc(Cl)cc1F` (centres undefined), the AC35 is 18.8 µM. On to `N#CC(c1ccc(Cl)cc1)c1ccccn1` (centres undefined), for which the AC35 is > 100 µM (inactive).
